According to ChEMBL document CHEMBL4229527, “Design and synthesis of novel pyrimido[5,4-d]pyrimidine derivatives as GPR119 agonist for treatment of type 2 diabetes” (Bioorg Med Chem, 2018):

Key:
[1] = target: T1, Glucose-dependent insulinotropic receptor (Homo sapiens, UniProt Q8TDV5); assay: Agonist activity at human GPR119 expressed in CHOK1 cells assessed as cAMP accumulation after 1 hr by ultra LANCE assay; format: functional, cell-based
T1 sequence (Q8TDV5 whole entry): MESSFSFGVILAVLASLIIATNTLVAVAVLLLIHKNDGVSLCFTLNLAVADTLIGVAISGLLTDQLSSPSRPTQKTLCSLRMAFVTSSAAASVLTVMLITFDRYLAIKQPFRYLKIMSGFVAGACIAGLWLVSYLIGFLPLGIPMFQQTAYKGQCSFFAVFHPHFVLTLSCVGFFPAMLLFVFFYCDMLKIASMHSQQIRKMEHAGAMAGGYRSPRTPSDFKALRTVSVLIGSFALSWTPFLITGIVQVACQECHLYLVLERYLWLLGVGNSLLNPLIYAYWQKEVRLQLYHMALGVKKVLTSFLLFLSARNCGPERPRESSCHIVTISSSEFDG
Outline: (§1)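 hGPR119-transfected cells were centrifuged and resuspended in cAMP assay buffer (HBSS, 0.1% BSA, 0.5 mM IBMX). They were treated with compounds over a concentration range for 1 h. Eu-cAMP tracer and ULight anti-cAMP lysis solutions were then added, with 1 h at room temperature. LANCE Ultra TR-FRET read, triplicates per concentration. EC50 is the concentration giving 50% cAMP stimulation; %max is relative to GSK-1292263 maximal effect.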

[2] = target: T2, Glucose-dependent insulinotropic receptor (Homo sapiens) (UniProt Q8TDV5); assay: Agonist activity at human GPR119 expressed in CHOK1 cells assessed as cAMP accumulation after 1 hr by ultra LANCE assay relative to GSK1292263; format: functional, cell-based; outline: as §1
T2 sequence (whole entry): T1 sequence (Q8TDV5 whole entry)

[3] = tested on: Mus musculus; assay: Antidiabetic activity in C57BL/6N mouse assessed as reduction in blood glucose AUC (0 to 120 mins) at 300 mg/kg administered as single dose after 16 hrs of starvation followed by glucose challenge at 4 hrs post dose by OGTT relative to control; format: functional; set-up: scale not given: the % may be the effect or the level left
Outline: (§2)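 C57BL/6N mice were fasted 16 h and given a single dose: vehicle (0.5% sodium carboxymethylcellulose, 10 mL/kg), test compounds at 5 or 15 mg/kg, or metformin at 300 mg/kg. A glucose challenge (3 g/kg, oral) followed 4 h later. Blood glucose was read at 0, 15, 30, 60, 90 and 120 min for AUC0–2h. n = 8; mean ± SE versus vehicle.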

[4] = tested on: Mus musculus; assay: Antidiabetic activity in C57BL/6N mouse assessed as reduction in blood glucose AUC (0 to 120 mins) at 15 mg/kg administered as single dose after 16 hrs of starvation followed by glucose challenge at 4 hrs post dose by OGTT relative to control; format: functional; set-up: scale not given: the % may be the effect or the level left; outline: as §2
[5] = tested on: Mus musculus; assay: Antidiabetic activity in C57BL/6N mouse assessed as reduction in blood glucose AUC (0 to 120 mins) at 5 mg/kg administered as single dose after 16 hrs of starvation followed by glucose challenge at 4 hrs post dose by OGTT relative to control; format: functional; set-up: scale not given: the % may be the effect or the level left; outline: as §2
[6] = tested on: Mus musculus; assay: Antidiabetic activity in C57BL/6N mouse assessed as reduction in blood glucose AUC (0 to 120 mins) administered as single dose after 16 hrs of starvation followed by glucose challenge at 4 hrs post dose by OGTT; format: functional, organism-based; outline: as §2

With `CC(C)(C)OC(=O)N1[C@@H]2CC[C@H]1C[C@H](Oc1ncnc3c(Nc4ccc(C#N)cc4F)ncnc13)C2` as the molecule, how does the EC50 [1] read?
The EC50 was > 10000 nM.

What about the %max [2] of the same molecule?
The %max was 36.4%.

For `CC(C)(C)OC(=O)N1[C@@H]2CC[C@H]1C[C@H](Nc1ncnc3c(Nc4ccc(S(C)(=O)=O)cc4F)ncnc13)C2`, which EC50 [1] is on record?
Its EC50 is 452 nM.

What about the %max [2] of the same molecule?
The %max was 65.3%.

Which Activity [3] does the source give for `CN(C)C(=N)NC(=N)N` [METFORMIN] here?
The Activity was 18.2%.

For `CC(C)(C)OC(=O)N1C[C@@H]2CC[C@H]1C[C@@H]2Nc1ncnc2c(Nc3ccc(C#N)cc3F)ncnc12` (relative stereo), which EC50 [1] is on record?
The EC50 was 49 nM.

And the %max [2]?
The %max was 73.3%.

`CC(C)(C)OC(=O)N1CCC(Nc2ncnc3c(Nc4ccc(C#N)cc4F)ncnc23)CC1` was tested. Which EC50 [1] did it give?
The EC50 was 147 nM.

And the %max [2]?
Its %max is 67.2%.

For `CC(C)(C)OC(=O)N1C[C@@H]2CC[C@H]1C[C@H]2Nc1ncnc2c(Nc3ccc(C#N)cc3F)ncnc12` (relative stereo), which EC50 [1] is on record?
Its EC50 is > 10000 nM.

What about the %max [2] of the same molecule?
The %max was 31.7%.

How did the EC50 [1] turn out when `CC(C)(C)OC(=O)N1CCC(Nc2ncnc3c(Nc4ccc(S(C)(=O)=O)cc4)ncnc23)CC1` was run?
The EC50 was 345 nM.

What about the %max [2] of the same molecule?
The %max was 61.3%.

How did the Activity [4] turn out when `CC(C)(C)OC(=O)N1[C@@H]2CC[C@H]1C[C@@H](Nc1ncnc3c(Nc4ccc(S(C)(=O)=O)cc4F)ncnc13)C2` was run?
The Activity was 13.5%.

What about the EC50 [1] of the same molecule?
The EC50 was 2.2 nM.

And the Activity [5]?
The Activity was 6.4%.

What about the %max [2] of the same molecule?
The %max was 87.5%.

And the Activity [6]?
The Activity was “Dose-dependent effect”.

How did the EC50 [1] turn out when `CC(C)(C)OC(=O)N1[C@@H]2CC[C@H]1C[C@H](Nc1ncnc3c(Nc4ccc(S(C)(=O)=O)cc4)ncnc13)C2` was run?
The EC50 was 1400 nM.

And the %max [2]?
Its %max is 47.5%.

With `CC(C)(C)OC(=O)N1[C@@H]2CC[C@H]1C[C@H](Nc1ncnc3c(Nc4ccc(C#N)cc4F)ncnc13)C2` as the molecule, how does the EC50 [1] read?
The EC50 was 1700 nM.

What about the %max [2] of the same molecule?
The %max was 58.1%.

Which results are given for `CC(C)(C)OC(=O)N1[C@@H]2CC[C@H]1C[C@@H](Oc1ncnc3c(Nc4ccc(C#N)cc4F)ncnc13)C2`?
EC50 [1]: 36 nM; %max [2]: 78.9%

For `CC(C)(C)OC(=O)N1C[C@@H]2CC[C@H]1C[C@@H]2Nc1ncnc2c(Nc3ccc(S(C)(=O)=O)cc3)ncnc12` (relative stereo), which EC50 [1] is on record?
Its EC50 is 179 nM.

What about the %max [2] of the same molecule?
Its %max is 71.8%.

With `CC(C)(C)OC(=O)N1CCC(Oc2ncnc3c(Nc4ccc(C#N)cc4F)ncnc23)CC1` as the molecule, how does the EC50 [1] read?
The EC50 was 1000 nM.

And the %max [2]?
The %max was 53.4%.

`CC(C)(C)OC(=O)N1[C@@H]2CC[C@H]1C[C@@H](Nc1ncnc3c(Nc4ccc(S(C)(=O)=O)cc4)ncnc13)C2` was tested. Which EC50 [1] did it give?
The EC50 was 44 nM.

What about the %max [2] of the same molecule?
The %max was 72.9%.

Which Activity [4] does the source give for `CC(C)(C)OC(=O)N1[C@@H]2CC[C@H]1C[C@@H](Nc1ncnc3c(Nc4ccc(C#N)cc4F)ncnc13)C2` here?
Its Activity is 8.9%.

What about the EC50 [1] of the same molecule?
The EC50 was 8.1 nM.

What about the Activity [5] of the same molecule?
The Activity was 3.5%.

And the %max [2]?
Its %max is 83.8%.

And the Activity [6]?
The Activity was “Dose-dependent effect”.
